Results taken from ChEMBL document CHEMBL1649319, “In vitro antifungal activities of isavuconazole and comparators against rare yeast pathogens” (2010).

Key:
Format in all cases: functional
Trichosporon inkin [1] = assay: Antifungal activity against Trichosporon inkin after 48 hrs by Etest
Procedure, shortened: (§1)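 Etest on 2% glucose-RPMI agar. Yeast suspensions were swabbed across the plates and strips applied, then incubated at 35°C for 48 h. MIC was the lowest concentration where the elliptical inhibition zone border met the strip scale. Each reading was raised to the next 2-fold dilution on the CLSI scale and converted to log2. Isolates were revived from −70°C stocks on potato dextrose or Sabouraud agar.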

Rhodotorula mucilaginosa [2] = assay: Antifungal activity against Rhodotorula mucilaginosa after 7 days by broth microdilution method; conditions: 168 h
Rhodotorula mucilaginosa [3] = assay: Antifungal activity against Rhodotorula mucilaginosa after 48 hrs by broth microdilution method
Procedure, shortened: (§2)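 CLSI M27-A3 broth microdilution. Isolates were identified by ITS1-5.8S-ITS2 sequencing, kept at −70°C in sterile water, and revived on potato dextrose or Sabouraud agar. Drug ranges in wells were 0.015–16 or 0.125–128 μg/ml, depending on the agent. Plates were incubated at 35°C and MICs read visually at 48 h. QC strains were C. krusei ATCC 6258 and C. parapsilosis ATCC 22019.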

Saccharomyces cerevisiae [4] = assay: Antifungal activity against Saccharomyces cerevisiae after 48 hrs by broth microdilution method; procedure, shortened: as §2
[5] = tested on: Cutaneotrichosporon mucoides; assay: Antifungal activity against Trichosporon mucoides after 48 hrs by Etest; procedure, shortened: as §1
Rhodotorula mucilaginosa [6] = assay: Antifungal activity against Rhodotorula mucilaginosa after 7 days by Etest; conditions: 168 h
Magnusiomyces capitatus [7] = assay: Antifungal activity against Dipodascus capitatus after 4 days by Etest; conditions: 96 h
[8] = Antifungal activity against Trichosporon jirovecii after 48 hrs by Etest; conditions: Cutaneotrichosporon jirovecii; procedure, shortened: as §1
[9] = tested on: Cutaneotrichosporon mucoides; assay: Antifungal activity against Trichosporon mucoides assessed as percent susceptible isolates after 48 hrs by broth microdilution method
Procedure, shortened: (§3)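 Broth microdilution MICs (CLSI, 35°C, visual read at 48 h) were sorted into categories using CLSI M27-A3 triazole breakpoints. Susceptible was ≤1 or ≤8 μg/ml, SDD was 2 or 16–32 μg/ml, and resistant was ≥4 or ≥64 μg/ml, depending on the agent. Each category is the percentage of isolates falling in it.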

Trichosporon inkin [10] = assay: Antifungal activity against Trichosporon inkin after 48 hrs by broth microdilution method; procedure, shortened: as §2
[11] = Antifungal activity against Trichosporon domesticum after 48 hrs by Etest; conditions: Apiotrichum domesticum; procedure, shortened: as §1
Trichosporon asahii [12] = assay: Antifungal activity against Trichosporon asahii after 48 hrs by Etest; procedure, shortened: as §1
Rhodotorula mucilaginosa [13] = assay: Antifungal activity against Rhodotorula mucilaginosa after 48 hrs by Etest; procedure, shortened: as §1
Magnusiomyces capitatus [14] = assay: Antifungal activity against Dipodascus capitatus after 3 days by broth microdilution method; conditions: 72 h
Magnusiomyces capitatus [15] = assay: Antifungal activity against Dipodascus capitatus after 48 hrs by Etest; procedure, shortened: as §1
Trichosporon asahii [16] = assay: Antifungal activity against Trichosporon asahii after 48 hrs by broth microdilution method; procedure, shortened: as §2
[17] = Antifungal activity against Trichosporon domesticum after 48 hrs by broth microdilution method; conditions: Apiotrichum domesticum; procedure, shortened: as §2
[18] = tested on: Cutaneotrichosporon mucoides; assay: Antifungal activity against Trichosporon mucoides assessed as percent susceptible/dose-dependent isolates after 48 hrs by broth microdilution method; procedure, shortened: as §3
Magnusiomyces capitatus [19] = assay: Antifungal activity against Dipodascus capitatus after 48 hrs by broth microdilution method; procedure, shortened: as §2
[20] = tested on: Cutaneotrichosporon mucoides; assay: Antifungal activity against Trichosporon mucoides after 48 hrs by broth microdilution method; procedure, shortened: as §2
Trichosporon [21] = assay: Antifungal activity against Trichosporon sp. after 4 days by Etest; conditions: 96 h
Trichosporon [22] = assay: Antifungal activity against Trichosporon sp. after 3 days by broth microdilution method; conditions: 72 h
Saccharomyces cerevisiae [23] = assay: Antifungal activity against Saccharomyces cerevisiae after 48 hrs by Etest; procedure, shortened: as §1
Saccharomyces cerevisiae [24] = assay: Antifungal activity against Saccharomyces cerevisiae after 5 days by broth microdilution method; conditions: 120 h
[25] = Antifungal activity against Trichosporon jirovecii after 48 hrs by broth microdilution method; conditions: Cutaneotrichosporon jirovecii; procedure, shortened: as §2

CC[C@@H]([C@H](C)O)n1ncn(-c2ccc(N3CCN(c4ccc(OC[C@@H]5CO[C@@](Cn6cncn6)(c6ccc(F)cc6F)C5)cc4)CC3)cc2)c1=O [POSACONAZOLE]
> 16 µg/mL: MIC (Rhodotorula mucilaginosa [6]) | MIC50 (Rhodotorula mucilaginosa [6]) | MIC90 (Rhodotorula mucilaginosa [6]) | MIC (Rhodotorula mucilaginosa [13]) | MIC50 (Rhodotorula mucilaginosa [13]) | MIC90 (Rhodotorula mucilaginosa [13]) | MIC90 (Saccharomyces cerevisiae [23])
0.125 µg/mL: MIC50 (Trichosporon inkin [1]) | MIC50 [5] | MIC50 [8] | MIC50 [9] | MIC50 (Trichosporon inkin [10]) | MIC50 [11] | MIC50 (Trichosporon asahii [12]) | MIC50 (Magnusiomyces capitatus [14]) | MIC50 (Trichosporon asahii [16]) | MIC50 [17] | MIC50 [18] | MIC50 (Magnusiomyces capitatus [19]) | MIC50 [20] | MIC50 (Trichosporon [21]) | MIC50 (Trichosporon [22]) | MIC50 [25]
8 µg/mL: MIC90 (Rhodotorula mucilaginosa [2]) | MIC90 (Rhodotorula mucilaginosa [3])
0.5 µg/mL: MIC90 (Trichosporon inkin [1]) | MIC90 [5] | MIC90 (Magnusiomyces capitatus [7]) | MIC90 [8] | MIC90 [11] | MIC90 (Trichosporon asahii [12]) | MIC90 (Magnusiomyces capitatus [14]) | MIC90 (Magnusiomyces capitatus [15]) | MIC90 (Magnusiomyces capitatus [19]) | MIC90 (Trichosporon [21])
2 µg/mL: MIC90 (Saccharomyces cerevisiae [4]) | MIC50 (Saccharomyces cerevisiae [23]) | MIC90 (Saccharomyces cerevisiae [24])
0.06 µg/mL: MIC50 (Magnusiomyces capitatus [7]) | MIC50 (Magnusiomyces capitatus [15])
1 µg/mL: MIC50 (Rhodotorula mucilaginosa [2]) | MIC50 (Rhodotorula mucilaginosa [3]) | MIC50 (Saccharomyces cerevisiae [4]) | MIC50 (Saccharomyces cerevisiae [24])
0.25 µg/mL: MIC90 [9] | MIC90 (Trichosporon inkin [10]) | MIC90 (Trichosporon asahii [16]) | MIC90 [17] | MIC90 [18] | MIC90 [20] | MIC90 (Trichosporon [22]) | MIC90 [25]

C[C@@H](c1ncncc1F)[C@](O)(Cn1cncn1)c1ccc(F)cc1F [VORICONAZOLE]
0.03 µg/mL: MIC50 (Trichosporon inkin [1]) | MIC50 [5] | MIC50 (Magnusiomyces capitatus [7]) | MIC50 [8] | MIC50 [11] | MIC50 (Trichosporon asahii [12]) | MIC50 (Magnusiomyces capitatus [15]) | MIC50 (Trichosporon [21]) | MIC50 (Saccharomyces cerevisiae [23])
0.06 µg/mL: MIC90 (Magnusiomyces capitatus [7]) | MIC50 [9] | MIC50 (Trichosporon inkin [10]) | MIC50 (Magnusiomyces capitatus [14]) | MIC90 (Magnusiomyces capitatus [15]) | MIC50 (Trichosporon asahii [16]) | MIC50 [17] | MIC50 [18] | MIC50 (Magnusiomyces capitatus [19]) | MIC50 [20] | MIC50 (Trichosporon [22]) | MIC50 [25]
0.125 µg/mL: MIC90 (Trichosporon inkin [1]) | MIC50 (Saccharomyces cerevisiae [4]) | MIC90 [5] | MIC90 [8] | MIC90 [11] | MIC90 (Trichosporon asahii [12]) | MIC90 (Trichosporon [21]) | MIC90 (Saccharomyces cerevisiae [23]) | MIC50 (Saccharomyces cerevisiae [24])
8 µg/mL: MIC90 (Rhodotorula mucilaginosa [2]) | MIC90 (Rhodotorula mucilaginosa [3])
> 16 µg/mL: MIC50 (Rhodotorula mucilaginosa [6]) | MIC90 (Rhodotorula mucilaginosa [6]) | MIC50 (Rhodotorula mucilaginosa [13]) | MIC90 (Rhodotorula mucilaginosa [13])
0.25 µg/mL: MIC90 (Saccharomyces cerevisiae [4]) | MIC90 [9] | MIC90 (Trichosporon inkin [10]) | MIC90 (Magnusiomyces capitatus [14]) | MIC90 (Trichosporon asahii [16]) | MIC90 [17] | MIC90 [18] | MIC90 (Magnusiomyces capitatus [19]) | MIC90 [20] | MIC90 (Trichosporon [22]) | MIC90 (Saccharomyces cerevisiae [24]) | MIC90 [25]
2 µg/mL: MIC50 (Rhodotorula mucilaginosa [2]) | MIC50 (Rhodotorula mucilaginosa [3])
